Experimental data reported in ChEMBL document CHEMBL1212906, “Apoptotic effects of polyprenylated benzoylphloroglucinol derivatives from the twigs of Garcinia multiflora” (J Nat Prod, 2010).
Active and inactive are the calls of the source. The calls are words filed in the database; no cut-off is given here.

Legend:
HeLa C3 [1] = assay: Induction of apoptosis in human HeLaC3 cells assessed as morphological changes at 25 uM after 24 to 72 hrs; assay type: functional, cell-based
How it was run: (§1)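 Compound-treated HeLa-C3 biosensor cells were photographed under a microscope at 24, 48 and 72 h. Paclitaxel 500 nM was the positive control and untreated cells the negative control. Cell shrinkage and detachment from the plate were taken as apoptotic morphology.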

HeLa C3 [2] = assay: Induction of apoptosis in human HeLaC3 cells at 25 uM after 72 hrs; assay type: functional, cell-based
How it was run: (§2)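 Caspase-3 FRET biosensor (CFP–DEVD–YFP) HeLa-C3 cells were grown in MEM with 10% FBS, penicillin and streptomycin at 37 °C in 5% CO2. 7500 cells per well were seeded and given compound after 12–16 h (DMSO stock ≥1000× working concentration). Plates were excited at 440 nm, with emission read at 486 (CFP) and 535 (YFP) nm, for up to 72 h. A YFP/CFP ratio ≤3 was scored as apoptosis. Triplicates, three repeats.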

[3] = Induction of apoptosis in human HeLaC3 cells assessed as yellow fluorescent protein/cyan fluorescent protein emission ratio at 50 uM after 72 hrs by FRET assay; assay type: functional, HeLa C3
How it was run: as §2, with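 “concentration).” for “concentration). Plates were excited at 440 nm, with emission read at 486 (CFP) and 535 (YFP) nm, for up to 72 h.”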

[4] = Induction of apoptosis in human HeLaC3 cells assessed as yellow fluorescent protein/cyan fluorescent protein emission ratio at 100 uM after 72 hrs by FRET assay; assay type: functional, HeLa C3
How it was run: as §2, with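 “concentration).” for “concentration). Plates were excited at 440 nm, with emission read at 486 (CFP) and 535 (YFP) nm, for up to 72 h.”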

[5] = Induction of apoptosis in human HeLaC3 cells assessed as yellow fluorescent protein/cyan fluorescent protein emission ratio at 25 uM after 72 hrs by FRET assay; assay type: functional, HeLa C3
How it was run: as §2, with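 “concentration).” for “concentration). Plates were excited at 440 nm, with emission read at 486 (CFP) and 535 (YFP) nm, for up to 72 h.”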

[6] = Cytotoxicity against human HeLa cells after 72 hrs by MTT assay
HeLa C3 [7] = assay: Induction of apoptosis in human HeLaC3 cells assessed as morphological changes at 50 uM after 24 to 72 hrs; assay type: functional, cell-based; how it was run: as §1
HeLa C3 [8] = assay: Induction of apoptosis in human HeLaC3 cells assessed as morphological changes at 100 uM after 24 to 72 hrs; assay type: functional, cell-based; how it was run: as §1

CC(C)=CC[C@@H]1C[C@]23C[C@H](CC=C(C)C)C(C)(C)[C@](CC=C(C)C)(C(=O)C(C(=O)c4ccc(O)c(O)c4)=C2OC1(C)C)C3=O [ISOXANTHOCHYMOL]
Activity (HeLa C3 [1]): Active | Activity (HeLa C3 [2]): Active | Ratio [3]: >3 | Ratio [4]: >3 | Ratio [5]: <=3

O=C1c2c(O)cc(O)cc2O[C@H](c2ccc(O)cc2)[C@H]1c1c(O)cc(O)c2c(=O)cc(-c3ccc(O)c(O)c3)oc12 [MORELLOFLAVONE]
Ratio [3]: >3 | Ratio [4]: >3 | Ratio [5]: >3

C=C(C)[C@H](CC=C(C)C)C[C@@]12C[C@@H](CC=C(C)C)C(C)(C)[C@@](CCC(C)(C)O)(C(=O)C(C(=O)c3ccc(O)c(O)c3)=C1O)C2=O [GARCIMULTIFLORONE D]
IC50 [6]: 17.5 µM | Ratio [3]: <=3 | Ratio [4]: <=3 | Activity (HeLa C3 [7]): Active | Ratio [5]: >3

C=C(C)[C@H](CC=C(C)C)C[C@@]12C[C@@H](CC(O)C(C)(C)O)C(C)(C)[C@@](CC=C(C)C)(C(=O)C(C(=O)c3ccc(O)c(O)c3)=C1O)C2=O (stereo partly specified) [GARCIMULTIFLORONE F]
IC50 [6]: 14.9 µM | Ratio [3]: <=3 | Ratio [4]: <=3 | Activity (HeLa C3 [7]): Active | Ratio [5]: >3

C=C(C)C(O)C[C@H](C[C@@]12C[C@@H](CC=C(C)C)C(C)(C)[C@@](CC=C(C)C)(C(=O)C(C(=O)c3ccc(O)c(O)c3)=C1O)C2=O)C(=C)C (stereo partly specified) [GARCIMULTIFLORONE E]
IC50 [6]: 14.3 µM | Activity (HeLa C3 [8]): Active | Ratio [3]: >3 | Ratio [4]: <=3 | Ratio [5]: >3

C=C(C)[C@H](CC=C(C)C)C[C@@]12C[C@@H](CC=C(C)C)C(C)(C)[C@@](CC(O)C(C)(C)O)(C(=O)C(C(=O)c3ccc(O)c(O)c3)=C1O)C2=O (stereo partly specified)
IC50 [6]: 23 µM | Ratio [3]: >3 | Ratio [4]: >3 | Ratio [5]: >3

C=C(C)[C@H](CC=C(C)C)C[C@@]12C[C@@H](CC=C(C)C)C(C)(C)[C@@](CC=C(C)C)(C(=O)C(C(=O)c3ccc(O)c(O)c3)=C1O)C2=O [GUTTIFERONE F]
Ratio [3]: <=3 | Ratio [4]: <=3 | Activity (HeLa C3 [7]): Active | Ratio [5]: >3
